Key:
[1] = test system: carrageenan-induced paw edema; test: Carrageenan-induced paw edema in mice; format: in vivo, Balb/c mice; details: 1 mg/kg; paw volume 0 h vs 10 h
How it was run: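 Female Balb/c mice were fasted overnight and dosed orally with test compound at 1, 2 or 5 mg/kg (n = 5 per group). 1% carrageenan in PBS was injected subplantar into the left hind paw. Paw volume was read by plethysmometer at 1, 3, 6, 8 and 10 h. % inhibition was calculated from edema volume in control vs treated groups.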

macrophage phagocytosis = test: Macrophage phagocytosis by the carbon clearance method; format: in vivo, Balb/C mice (Mus musculus); details: mice, 1 mg/kg
How it was run: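 Mice received saline, test compound (1, 2, 5 mg/kg) or dexamethasone (1 mg/kg) as reference. On day 6, carbon ink suspension was injected via the tail vein. Retro-orbital blood was taken at 0 and 30 min, lysed in 0.1% sodium carbonate, and read at 675 nm. Phagocytic index was derived from OD change between the two times (n = 5).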

In the case of `C[C@@H]1C[C@H]2[C@@H]3CCC4=CC(=O)C=C[C@]4(C)[C@@]3(F)[C@@H](O)C[C@]2(C)[C@@]1(O)C(=O)CO` [dexamethasone], the “percentage inhibition of paw edema” value [1] was 88.5% and the phagocytic index (macrophage phagocytosis) was 0.038 ± 0.002.

From article PMC8600527 (ACS Omega, 2021)
